For experiment [1], the species on record is Homo sapiens. The experiment can be described thus: Inhibition of recombinant human MARK1 T20S mutant (2 to end residues) at 10 uM using KKKVSRSGLYRSPSMPENLNRPR as substrate measured after 40 mins in presence of [gamma33P]ATP by scintillation counting method.
The subject of experiment [2] is PI3-kinase p110-alpha/p85-alpha (Homo sapiens), P27986+P42336 [H1047R]. In words: Inhibition of recombinant full-length human PI3K p110alpha/p85alpha H1047R mutant at 10 uM using phosphatidylinositol-4, 5-bisphosphate as substrate measured after 40 mins by fluorescence assay. Format: protein-complex assay.
For experiment [3], the species on record is Homo sapiens. The experiment can be described thus: Inhibition of recombinant human DDR1 V833L mutant (492 to end residues) at 10 uM using KKKSPGEYVNIEFG as substrate measured after 40 mins in presence of [gamma33P]ATP by scintillation counting method.
Experiment [4] concerns the target Cyclin-Y/Cyclin-dependent kinase 16 (Homo sapiens) (UniProt Q00536+Q8ND76). The experiment can be described thus: Inhibition of recombinant full length human CDK16/cyclinY at 10 uM using PKSPKARKKL as substrate measured after 120 mins in presence of [gamma33P]ATP by scintillation counting method. Format: protein-complex assay.
In experiment [5] the target is Activin receptor type-1 (Homo sapiens) (UniProt Q04771). The experiment can be described thus: Inhibition of recombinant human ALK2 (142 to end residues) at 10 uM using casein as substrate measured after 40 mins in presence of [gamma33P]ATP by scintillation counting method.
Experiment [6] concerns the target CDK12/Cyclin K (Homo sapiens) (UniProt O75909+Q9NYV4). The experiment can be described thus: Inhibition of recombinant full length human CDK12/cyclinK at 10 uM using RSRSRSRSRSRSRSR as substrate measured after 120 mins in presence of [gamma33P]ATP by scintillation counting method. Format: protein-complex assay.
In experiment [7] the target is Cyclin-dependent kinase 1/cyclin B1 (Homo sapiens) (UniProt P06493+P14635). The experiment can be described thus: Inhibition of recombinant full-length human CDK1/cyclinB at 10 uM using histone H1 as substrate measured after 40 mins in presence of [gamma33P]ATP by scintillation counting method. Format: protein-complex assay.
The target in experiment [8] is Mitogen-activated protein kinase 12 (Homo sapiens) (UniProt P53778). The experiment can be described thus: Inhibition of recombinant full-length human SAPK3 at 10 uM using myelin basic protein as substrate measured after 40 mins in presence of [gamma33P]ATP by scintillation counting method.
The target in experiment [9] is Protein kinase C theta type (Homo sapiens) (UniProt Q04759). In words: Inhibition of recombinant full-length human PKCtheta at 10 uM using histone H1as substrate measured after 40 mins in presence of [gamma33P]ATP by scintillation counting method.
For experiment [10], the target named is Serine/threonine-protein kinase ULK2 (Homo sapiens) (UniProt Q8IYT8). In words: Inhibition of human ULK2 (1 to 306 residues) using casein as substrate measured after 40 mins in presence of [gamma33P]ATP by scintillation counting method.
Experiment [11] addresses Calcium/calmodulin-dependent protein kinase type 1G (Homo sapiens) (UniProt Q96NX5). In words: Inhibition of human CaMK1gamma. Summed up:
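Kinase panel of 422 kinases screened by Eurofins KinaseProfiler at a single test-compound concentration of 10 µM.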

Experiment [12] concerns the target Insulin-like growth factor 1 receptor (Homo sapiens) (UniProt P08069). In words: Inhibition of recombinant human IGF1R (959 to end residues) at 10 uM using KKKSPGEYVNIEFG as substrate measured after 40 mins in presence of [gamma33P]ATP by scintillation counting method.
For experiment [13], the target named is Platelet-derived growth factor receptor beta (Homo sapiens) (UniProt P09619). The experiment can be described thus: Inhibition of recombinant human PDGFRbeta (557 to end residues) at 10 uM using poly(Glu, Tyr) 4:1 as substrate measured after 40 mins in presence of [gamma33P]ATP by scintillation counting method.
Another experiment deals with Peregrin (Homo sapiens) (UniProt P55201). In words: Binding affinity to human partial length BRPF1 (E627 to G740 residues) expressed in bacterial expression system at 1 uM by BROMOscan assay. In outline: (§1)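 BROMOscan bromodomain cross-screen run by an outside service, compound at 1 µM against 32 recombinant bromodomains. Binding given as percent of control.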
The target in experiment [14] is Ribosomal protein S6 kinase alpha-2 (Homo sapiens) (UniProt Q15349). The experiment can be described thus: Inhibition of recombinant full-length human Rsk3 at 10 uM using KKKNRTLSVA as substrate measured after 40 mins in presence of [gamma33P]ATP by scintillation counting method.
The target of experiment [15] is Non-receptor tyrosine-protein kinase TYK2 (Homo sapiens) (UniProt P29597). In words: Inhibition of human TYK2 (875 to end residues) using GGMEDIYFEFMGGKKK as substrate measured after 40 mins in presence of [gamma33P]ATP by scintillation counting method.
The target of experiment [16] is Serine/threonine-protein kinase 24 (Homo sapiens) (UniProt Q9Y6E0). The experiment can be described thus: Inhibition of recombinant human MST3 (1 to 304 residues) at 10 uM using ERMRPRKRQGSVRRRV as substrate measured after 40 mins in presence of [gamma33P]ATP by scintillation counting method.
Experiment [17] has as its target Tyrosine-protein kinase Fgr (Homo sapiens) (UniProt P09769). The experiment can be described thus: Inhibition of recombinant human FGR (2 to end residues) at 10 uM using poly(Glu, Tyr) 4:1 as substrate measured after 40 mins in presence of [gamma33P]ATP by scintillation counting method.
The target of experiment [18] is Phosphatidylinositol 5-phosphate 4-kinase type-2 alpha (Homo sapiens) (UniProt P48426). The experiment can be described thus: Inhibition of recombinant full-length human PIP4K2alpha at 10 uM using phosphatidylinositol 5-phosphate as substrate measured after 40 mins by HTRF assay. (TR-FRET usually uses a lanthanide donor and a delayed reading to cut background.)
In experiment [19] the target is CDK3/Cyclin E (Homo sapiens) (UniProt P24864+Q00526). The experiment can be described thus: Inhibition of recombinant full-length human CDK3/cyclinE at 10 uM using histone H1 as substrate measured after 40 mins in presence of [gamma33P]ATP by scintillation counting method. Format: protein-complex assay.
Experiment [20] addresses Protein polybromo-1 (Homo sapiens) (UniProt Q86U86). The experiment can be described thus: Binding affinity to human partial length PBRM1 bromodomain 2 (S178 to E291 residues) expressed in bacterial expression system at 1 uM by BROMOscan assay. Summed up:
as §1

The target in experiment [21] is Bone morphogenetic protein receptor type-2 (Homo sapiens) (UniProt Q13873). In words: Inhibition of recombinant human BMPR2 (172 to 734 residues) at 10 uM using myelin basic protein as substrate measured after 120 mins in presence of [gamma33P]ATP by scintillation counting method.
The target of experiment [22] is SWI/SNF-related matrix-associated actin-dependent regulator of chromatin subfamily A member 2 (Homo sapiens) (UniProt P51531). The experiment can be described thus: Binding affinity to human partial length SMARCA2 (S1377 to Q1486 residues) expressed in bacterial expression system at 1 uM by BROMOscan assay. In outline: as §1
In experiment [23] the target is Mitogen-activated protein kinase kinase kinase 10 (Homo sapiens) (UniProt Q02779). In words: Inhibition of recombinant human MLK2 (1 to 449 residues) at 10 uM using myelin basic protein as substrate measured after 40 mins in presence of [gamma33P]ATP by scintillation counting method.

Molecules are shown by their SMILES. The source made the active and inactive calls. The calls are words filed in the database; no cut-off is given here.

Sequence of Peregrin (Homo sapiens) (P55201 whole entry, the tested form may be a part): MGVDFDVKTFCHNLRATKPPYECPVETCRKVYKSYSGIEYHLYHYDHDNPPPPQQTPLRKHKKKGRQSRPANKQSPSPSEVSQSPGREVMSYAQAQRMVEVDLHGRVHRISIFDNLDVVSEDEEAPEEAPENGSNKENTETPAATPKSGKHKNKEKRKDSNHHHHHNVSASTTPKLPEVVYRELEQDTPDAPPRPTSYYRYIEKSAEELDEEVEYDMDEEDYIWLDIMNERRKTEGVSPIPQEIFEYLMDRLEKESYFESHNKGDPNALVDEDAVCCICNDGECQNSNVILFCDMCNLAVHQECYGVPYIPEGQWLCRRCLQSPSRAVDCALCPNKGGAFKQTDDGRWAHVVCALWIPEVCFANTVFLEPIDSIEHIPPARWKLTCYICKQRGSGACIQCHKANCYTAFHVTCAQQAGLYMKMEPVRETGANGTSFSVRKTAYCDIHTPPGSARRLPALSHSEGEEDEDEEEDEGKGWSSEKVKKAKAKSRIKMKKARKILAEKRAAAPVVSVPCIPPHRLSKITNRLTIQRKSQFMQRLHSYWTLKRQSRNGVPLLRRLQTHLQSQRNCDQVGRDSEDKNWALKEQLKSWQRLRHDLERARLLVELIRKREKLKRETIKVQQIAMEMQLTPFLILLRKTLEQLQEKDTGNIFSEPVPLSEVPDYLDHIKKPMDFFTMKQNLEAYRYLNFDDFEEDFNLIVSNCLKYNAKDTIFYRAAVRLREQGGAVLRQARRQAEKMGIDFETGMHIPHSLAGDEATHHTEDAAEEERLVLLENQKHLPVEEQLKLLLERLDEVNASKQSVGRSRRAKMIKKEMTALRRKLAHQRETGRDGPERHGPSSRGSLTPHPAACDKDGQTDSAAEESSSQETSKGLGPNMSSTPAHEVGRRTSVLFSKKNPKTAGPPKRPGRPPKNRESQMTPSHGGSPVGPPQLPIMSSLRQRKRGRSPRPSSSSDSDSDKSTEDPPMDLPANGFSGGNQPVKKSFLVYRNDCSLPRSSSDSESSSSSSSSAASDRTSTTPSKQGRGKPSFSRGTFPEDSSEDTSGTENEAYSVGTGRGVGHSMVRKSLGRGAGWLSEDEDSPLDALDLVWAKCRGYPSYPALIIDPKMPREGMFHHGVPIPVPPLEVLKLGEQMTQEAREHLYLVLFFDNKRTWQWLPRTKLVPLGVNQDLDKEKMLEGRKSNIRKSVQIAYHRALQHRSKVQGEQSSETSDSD
Sequence of SWI/SNF-related matrix-associated actin-dependent regulator of chromatin subfamily A member 2 (Homo sapiens) (P51531 whole entry, the tested form may be a part): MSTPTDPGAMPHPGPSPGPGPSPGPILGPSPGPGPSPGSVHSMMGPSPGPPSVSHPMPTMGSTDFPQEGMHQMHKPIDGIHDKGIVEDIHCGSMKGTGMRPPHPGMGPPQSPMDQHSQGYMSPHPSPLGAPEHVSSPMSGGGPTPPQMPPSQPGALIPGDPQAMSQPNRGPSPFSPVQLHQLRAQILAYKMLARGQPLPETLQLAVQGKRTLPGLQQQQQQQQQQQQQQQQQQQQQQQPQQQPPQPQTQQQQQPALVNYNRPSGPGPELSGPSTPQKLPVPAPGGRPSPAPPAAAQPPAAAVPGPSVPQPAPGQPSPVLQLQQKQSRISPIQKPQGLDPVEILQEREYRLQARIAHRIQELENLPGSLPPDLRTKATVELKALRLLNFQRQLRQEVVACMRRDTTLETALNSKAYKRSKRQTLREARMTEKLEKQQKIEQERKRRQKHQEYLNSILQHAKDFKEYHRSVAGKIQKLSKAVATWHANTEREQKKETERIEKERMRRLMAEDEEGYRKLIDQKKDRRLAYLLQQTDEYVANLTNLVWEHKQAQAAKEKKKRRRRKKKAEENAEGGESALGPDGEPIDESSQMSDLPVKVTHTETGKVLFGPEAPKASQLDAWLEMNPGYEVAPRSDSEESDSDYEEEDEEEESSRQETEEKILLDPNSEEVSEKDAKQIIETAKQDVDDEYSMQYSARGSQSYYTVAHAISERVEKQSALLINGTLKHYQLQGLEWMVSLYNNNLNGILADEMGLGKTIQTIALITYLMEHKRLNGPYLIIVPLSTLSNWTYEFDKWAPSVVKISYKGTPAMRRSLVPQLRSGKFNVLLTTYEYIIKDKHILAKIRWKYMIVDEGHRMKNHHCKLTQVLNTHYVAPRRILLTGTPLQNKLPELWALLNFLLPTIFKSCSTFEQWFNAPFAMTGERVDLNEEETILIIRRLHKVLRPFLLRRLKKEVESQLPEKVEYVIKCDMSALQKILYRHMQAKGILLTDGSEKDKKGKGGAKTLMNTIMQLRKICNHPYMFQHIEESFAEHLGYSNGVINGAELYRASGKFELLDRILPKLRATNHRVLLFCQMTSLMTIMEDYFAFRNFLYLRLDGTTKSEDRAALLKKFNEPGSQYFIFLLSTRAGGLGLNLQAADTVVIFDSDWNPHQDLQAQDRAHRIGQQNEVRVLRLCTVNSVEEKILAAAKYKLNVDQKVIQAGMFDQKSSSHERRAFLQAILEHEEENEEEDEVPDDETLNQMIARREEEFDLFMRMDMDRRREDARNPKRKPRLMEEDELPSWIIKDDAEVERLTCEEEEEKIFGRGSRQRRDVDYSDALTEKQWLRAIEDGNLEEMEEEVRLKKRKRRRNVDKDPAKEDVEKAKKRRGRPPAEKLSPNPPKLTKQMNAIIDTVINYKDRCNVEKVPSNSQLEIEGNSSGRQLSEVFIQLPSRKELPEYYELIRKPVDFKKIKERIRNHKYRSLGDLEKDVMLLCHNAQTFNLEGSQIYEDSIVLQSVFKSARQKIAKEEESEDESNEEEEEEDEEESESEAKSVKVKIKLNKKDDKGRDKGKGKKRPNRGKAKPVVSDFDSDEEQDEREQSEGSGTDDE
Sequence of Insulin-like growth factor 1 receptor (Homo sapiens) (P08069 31-736 limits assumed): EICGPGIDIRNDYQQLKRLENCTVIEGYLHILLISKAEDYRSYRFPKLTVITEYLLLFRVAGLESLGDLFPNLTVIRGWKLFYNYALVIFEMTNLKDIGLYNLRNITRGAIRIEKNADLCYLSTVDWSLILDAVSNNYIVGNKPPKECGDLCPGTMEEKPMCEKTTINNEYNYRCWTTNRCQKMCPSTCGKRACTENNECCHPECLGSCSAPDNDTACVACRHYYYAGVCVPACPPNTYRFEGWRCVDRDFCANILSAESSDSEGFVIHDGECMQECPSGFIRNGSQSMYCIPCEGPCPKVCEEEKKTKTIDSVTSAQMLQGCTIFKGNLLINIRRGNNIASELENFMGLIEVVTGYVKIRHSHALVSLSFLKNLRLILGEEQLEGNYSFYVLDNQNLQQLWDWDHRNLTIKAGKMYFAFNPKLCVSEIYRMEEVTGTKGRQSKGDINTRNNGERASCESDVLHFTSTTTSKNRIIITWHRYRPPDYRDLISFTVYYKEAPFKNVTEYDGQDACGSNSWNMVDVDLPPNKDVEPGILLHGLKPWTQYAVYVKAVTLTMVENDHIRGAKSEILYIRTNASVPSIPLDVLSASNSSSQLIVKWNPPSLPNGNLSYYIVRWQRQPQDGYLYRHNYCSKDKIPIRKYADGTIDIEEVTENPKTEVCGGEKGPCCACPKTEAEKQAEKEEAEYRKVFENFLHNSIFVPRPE
Sequence of Insulin-like growth factor 1 receptor (Homo sapiens) (P08069 741-1367 limits assumed): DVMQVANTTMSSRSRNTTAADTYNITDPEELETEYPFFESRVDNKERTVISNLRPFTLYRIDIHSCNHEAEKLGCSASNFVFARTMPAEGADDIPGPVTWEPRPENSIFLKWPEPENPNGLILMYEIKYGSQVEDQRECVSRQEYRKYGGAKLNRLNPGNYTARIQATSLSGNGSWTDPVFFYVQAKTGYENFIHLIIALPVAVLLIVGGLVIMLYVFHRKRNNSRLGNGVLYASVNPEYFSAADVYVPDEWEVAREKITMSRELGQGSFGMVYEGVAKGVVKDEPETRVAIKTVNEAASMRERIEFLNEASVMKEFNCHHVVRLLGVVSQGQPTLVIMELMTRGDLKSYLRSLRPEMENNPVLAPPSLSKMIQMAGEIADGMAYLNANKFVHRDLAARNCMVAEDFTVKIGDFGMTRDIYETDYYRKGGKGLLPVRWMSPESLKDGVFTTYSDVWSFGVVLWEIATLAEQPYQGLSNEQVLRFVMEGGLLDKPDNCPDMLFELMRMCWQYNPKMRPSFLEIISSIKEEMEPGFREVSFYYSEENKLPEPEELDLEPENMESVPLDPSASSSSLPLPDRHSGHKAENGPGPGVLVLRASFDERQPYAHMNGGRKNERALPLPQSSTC
Sequence of Phosphatidylinositol 5-phosphate 4-kinase type-2 alpha (Homo sapiens) (P48426 whole entry): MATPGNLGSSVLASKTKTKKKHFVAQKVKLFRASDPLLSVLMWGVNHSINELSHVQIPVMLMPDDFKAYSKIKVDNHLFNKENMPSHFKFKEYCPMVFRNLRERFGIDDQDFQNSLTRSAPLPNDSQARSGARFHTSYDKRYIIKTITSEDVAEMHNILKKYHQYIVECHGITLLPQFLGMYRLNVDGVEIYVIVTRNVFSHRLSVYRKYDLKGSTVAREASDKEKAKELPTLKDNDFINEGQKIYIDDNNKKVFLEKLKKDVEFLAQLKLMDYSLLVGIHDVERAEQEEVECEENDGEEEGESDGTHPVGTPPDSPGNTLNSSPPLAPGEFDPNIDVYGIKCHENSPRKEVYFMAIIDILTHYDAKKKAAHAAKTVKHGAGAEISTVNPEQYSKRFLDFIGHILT
Sequence of Mitogen-activated protein kinase 12 (Homo sapiens) (P53778 whole entry): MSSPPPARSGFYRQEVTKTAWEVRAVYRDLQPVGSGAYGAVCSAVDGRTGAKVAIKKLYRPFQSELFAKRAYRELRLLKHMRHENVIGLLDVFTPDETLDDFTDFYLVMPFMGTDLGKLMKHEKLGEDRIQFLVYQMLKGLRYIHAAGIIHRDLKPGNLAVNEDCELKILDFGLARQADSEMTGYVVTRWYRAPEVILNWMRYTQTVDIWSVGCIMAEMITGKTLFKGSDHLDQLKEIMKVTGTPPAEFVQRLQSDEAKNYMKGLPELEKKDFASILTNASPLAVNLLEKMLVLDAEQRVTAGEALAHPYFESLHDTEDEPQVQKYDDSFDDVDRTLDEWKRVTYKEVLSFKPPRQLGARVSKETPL

Consider `CN1C[C@H](Nc2nc3cc[nH]c3c(=O)n2C)C[C@H](c2ccc3c(c2)OCCO3)C1`, for which the inhibition entry (in the experiment listed under Homo sapiens [1]; in experiment [2]; in the experiment filed under Homo sapiens [3]; in experiment [4]; in experiment [5]; in experiment [6]) was “inactive” each time. Besides, the inhibition entry in experiment [7], in [8], in experiment [9], in experiment [10], in [11] and in experiment [12] was “inactive” throughout. The inhibition entry in [13], in [14], in [15], in [16], in experiment [17] and in experiment [18] was “inactive” in each case. The inhibition entry in [19], in [21] and in [23] was “inactive” throughout. Besides, the outcome at Peregrin (Homo sapiens) was Active. In addition, the outcome in experiment [20] and in [22] was inactive.
